# Data taken from ChEMBL document CHEMBL4346679, “N, N', N″-trisubstituted guanidines: Synthesis, characterization and evaluation of their leishmanicidal activity” (Eur J Med Chem, 2019).
# Active and inactive are the calls of the source. No cut-off for these calls is given here.
# Tests used:
# Leishmania amazonensis [1] = assay: Antileishmanial activity against Leishmania amazonensis MPRO/BR/1972/M1841-LV-79 amastigotes infected in mouse peritoneal macrophages assessed as parasite growth inhibition after 24 hrs by Giemsa staining-based microscopic method; type: functional, organism-based; details: MPRO/BR/1972/M1841-LV-79, 24 h
# Method in brief: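 Peritoneal macrophages (3 × 10^5/well on coverslips, RPMI 1640 + 10% FBS) adhered 4 h at 37 °C, 5% CO2, then infected with stationary-phase promastigotes at 5:1 for 4 h. After washing, cells were cultured 18 h, then treated 24 h with compounds or reference drugs. Cells were methanol-fixed and Giemsa-stained. Infection index = % infected macrophages × mean amastigotes per infected cell. IC50 was fitted by regression.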
# Leishmania amazonensis [2] = assay: Antileishmanial activity against promastigote stage of Leishmania amazonensis MPRO/BR/1972/M1841-LV-79 assessed as parasite growth inhibition after 72 hrs by MTT assay; type: functional, organism-based; details: MPRO/BR/1972/M1841-LV-79, 72 h
# Method in brief: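 Promastigotes at 1 × 10^7/mL in LIT + 10% FBS were exposed 72 h at 28 °C to ten concentrations, 0.5–100 µM (final DMSO 0.1%). Viability was read by MTT, with formazan dissolved in SDS-HCl and absorbance at 570 nm. Run in triplicate; IC50 from nonlinear regression.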
# [3] = Cytotoxicity against mouse peritoneal macrophages assessed as decrease in cell viability after 24 hrs by MTT assay; type: cell-based, Peritoneal macrophage
# Method in brief: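 Peritoneal macrophages (1 × 10^5/well) in RPMI 1640 with 10% FBS, 25 mM HEPES and 2 mM L-glutamine were pre-incubated 4 h. They were then exposed to compounds for 24 h at 37 °C, 5% CO2. Viability was read by MTT; CC50 determined.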
# Leishmania amazonensis [4] = assay: Antileishmanial activity against promastigote stage of Leishmania amazonensis MPRO/BR/1972/M1841-LV-79 infected in Balb/c mouse assessed as decrease in plasma alkaline phosphatase level at 2 mg/kg, ip administered once daily for 15 days measured post-last dose; type: organism-based; details: in vivo, 360 h
# Method in brief: (§1)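 Female BALB/c mice (4 weeks old, 5 per group) were infected in the left hind footpad with 1 × 10^7 parasites/mL of infective promastigotes. After six weeks they received daily ip doses for 15 days: 0.13 or 0.25 mg/kg/day (from DMSO stock in PBS, 0.1% DMSO), AmpB 2 mg/kg/day in sterile water, or PBS. Controls were untreated infected and uninfected mice. At end of treatment, plasma bilirubin, AST, ALT, ALP, urea and creatinine were measured with commercial kits.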
# Leishmania amazonensis [5] = assay: Antileishmanial activity against Leishmania amazonensis MPRO/BR/1972/M1841-LV-79 amastigotes infected in mouse peritoneal macrophages assessed as reduction in number of intracellular amastigotes at 25 uM after 72 hrs by Giemsa staining-based microscopic method relative to control; type: functional; set-up: scale not given: the % may be the effect or the level left
# Method in brief: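 Infected peritoneal macrophages were treated with 25 µM of each compound, pentamidine or AmpB for 72 h. The infection index (% infected macrophages × amastigotes per infected macrophage) was compared with untreated infected cells. Data are given as mean ± SD.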
# [6] = Renal toxicity in Balb/c mouse infected with promastigote stage of Leishmania amazonensis MPRO/BR/1972/M1841-LV-79 assessed as change in plasma creatinine level at 2 mg/kg, ip administered once daily for 15 days measured post-last dose; type: organism-based; details: in vivo, 360 h; method in brief: as §1
# [7] = Safety index, ratio of CC50 for mouse peritoneal macrophage to IC50 for promastigote stage of Leishmania amazonensis MPRO/BR/1972/M1841-LV-79; type: toxicity; details: read-out: Ratio CC50/IC50
# Leishmania amazonensis [8] = assay: Antileishmanial activity against promastigote stage of Leishmania amazonensis MPRO/BR/1972/M1841-LV-79 infected in Balb/c mouse assessed as reduction in parasitic load at 2 mg/kg, ip administered once daily for 15 days by limiting dilution method relative to control; type: functional; set-up: scale not given: the % may be the effect or the level left
# Method in brief: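 Footpad-infected female BALB/c mice (1 × 10^7 parasites/mL promastigotes; 5 per group) were treated from six weeks post-infection. Dosing was daily ip for 15 days: 0.13 or 0.25 mg/kg/day (PBS, 0.1% DMSO), AmpB 2 mg/kg/day, or PBS vehicle. Skin-lesion parasite burden was quantified after treatment by limiting dilution and compared with untreated infected mice. Data are mean ± SD.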
# Leishmania amazonensis [9] = assay: Antileishmanial activity against promastigote stage of Leishmania amazonensis MPRO/BR/1972/M1841-LV-79 infected in Balb/c mouse assessed as decrease in plasma alanine aminotransferase level at 2 mg/kg, ip administered once daily for 15 days measured post-last dose; type: functional, organism-based; method in brief: as §1
# [10] = Renal toxicity in Balb/c mouse infected with promastigote stage of Leishmania amazonensis MPRO/BR/1972/M1841-LV-79 assessed as change in plasma urea level at 2 mg/kg, ip administered once daily for 15 days measured post-last dose; type: organism-based; details: in vivo, 360 h; method in brief: as §1
# Leishmania amazonensis [11] = assay: Antileishmanial activity against promastigote stage of Leishmania amazonensis MPRO/BR/1972/M1841-LV-79 infected in Balb/c mouse assessed as increase in plasma bilirubin level at 2 mg/kg, ip administered once daily for 15 days measured during compound dosing; type: functional, organism-based
# Leishmania amazonensis [12] = assay: Antileishmanial activity against promastigote stage of Leishmania amazonensis MPRO/BR/1972/M1841-LV-79 infected in Balb/c mouse assessed as reduction in volume of foot lesions at 2 mg/kg, ip administered once daily for 15 days measured every 5 days during compound dosing by caliper method; type: functional, organism-based
# Method in brief: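 Infected BALB/c mice (5 per group) were dosed daily ip for 15 days, starting six weeks after footpad inoculation: 0.13 or 0.25 mg/kg/day, AmpB 2 mg/kg/day, or PBS. Foot lesion thickness was measured with a dial caliper every 5 days.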
# Leishmania amazonensis [13] = assay: Antileishmanial activity against promastigote stage of Leishmania amazonensis MPRO/BR/1972/M1841-LV-79 infected in Balb/c mouse assessed as decrease in plasma aspartate aminotransferase level at 2 mg/kg, ip administered once daily for 15 days measured post-last dose; type: functional, organism-based; method in brief: as §1
# [14] = Toxicity in Balb/c mouse infected with promastigote stage of Leishmania amazonensis MPRO/BR/1972/M1841-LV-79 assessed as change in body weight at 2 mg/kg, ip administered once daily for 15 days measured during compound dosing; type: organism-based; details: in vivo, 360 h
# [15] = Safety index, ratio of CC50 for mouse peritoneal macrophages to IC50 for Leishmania amazonensis MPRO/BR/1972/M1841-LV-79 amastigotes infected in mouse peritoneal macrophages; type: toxicity; details: read-out: Ratio CC50/IC50
structure (smiles),measurement,setting,value
C[C@@H]1[C@H](O)[C@@H](C)/C=C/C=C/C=C/C=C/C=C/C=C/C=C/[C@H](O[C@@H]2O[C@H](C)[C@@H](O)[C@H](N)[C@@H]2O)C[C@@H]2O[C@](O)(C[C@@H](O)C[C@@H](O)[C@H](O)CC[C@@H](O)C[C@@H](O)CC(=O)O[C@H]1C)C[C@H](O)[C@H]2C(=O)O [AMPHOTERICIN B],IC50,Leishmania amazonensis [1],4.92 µM
same,IC50,Leishmania amazonensis [2],3.2 µM
same,CC50 at 24 h,[3],23.1 µM
same,Activity,Leishmania amazonensis [4],Active
same,Activity,Leishmania amazonensis [5],84%
same,Activity,[6],Non-Toxic
same,selectivity ratio,[7],7.2
same,Activity,Leishmania amazonensis [8],41%
same,Activity,Leishmania amazonensis [9],Active
same,Activity,[10],Non-Toxic
same,Activity,Leishmania amazonensis [11],Active
same,Activity,Leishmania amazonensis [12],Active
same,Activity,Leishmania amazonensis [13],Active
same,Activity,[14],Non-Toxic
same,selectivity ratio,[15],4.7
